Results as given in publication PMC5453637 (Translational research : the journal of laboratory and …, 2016).
“And” between values parts separate entries of the source, which are not always exact repeats. Equal entries are not always repeated.

What was measured:
human wild-type CFTR [1] = biological target: T1, human wild-type CFTR (Homo sapiens, UniProt P13569); experiment: Plate reader assay of CFTR activity; type: cell-based; conditions: read-out: EC50 CFTR activation; as stated in abstract
How it was run: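 FRT cells co-expressing human wild-type CFTR and YFP-H148Q were plated at 20,000 cells/well and used 24–48 h later. After 3 PBS washes, cells were incubated 10 min with test compound plus 125 nM forskolin. Fluorescence was recorded 2 s at baseline, then 12 s after adding PBS with 137 mM Cl⁻ replaced by I⁻. Initial iodide influx rate came from exponential regression. EC50 was taken from full concentration-dependence data, n=3.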

human wild-type CFTR [2] = biological target: T1, human wild-type CFTR; experiment: Whole-cell patch-clamp in FRT cells; type: cell-based
human wild-type CFTR [3] = biological target: T1, human wild-type CFTR; experiment: Inside-out patch-clamp; type: biochemical; conditions: 1 μM, after submaximal ATP and catalytic subunit of protein kinase A
How it was run: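 Inside-out macro-patches were taken from FRT cells stably expressing human wild-type CFTR using large pipette tips (3–5 MΩ). Pipette: 150 mM NMDG-Cl, 3 CaCl2, 2 MgCl2, 10 Na-HEPES, pH 7.3. Test compound (1 μM) followed. Steps of 600 ms ran −100 to +100 mV in 20 mV increments from −60 mV holding, 4 s apart; filtered 1 kHz, sampled 5 kHz. Three experiment sets.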

cellular cAMP [4] = experiment: cAMP immunoassay in FRT cells; type: cell-based, rat; conditions: 10 μM, 10 min, alone or with 90 nM forskolin
How it was run: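 FRT cells in 12-well plates received vehicle, 10 μM test compound with or without 90 nM forskolin, or 20 μM forskolin alone, for 10 min at 37°C. Cells were lysed by freeze-thaw and centrifuged (600g, 10 min, 4°C). cAMP was measured by immunoassay.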

cellular cGMP = experiment: cGMP immunoassay in FRT cells; type: cell-based, rat; conditions: 10 μM, 10 min
How it was run: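 FRT cells received 10 μM test compound or vehicle for 10 min at 37°C. They were lysed by freeze-thaw and cleared by centrifugation (600g, 10 min, 4°C). cGMP was measured by immunoassay.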

cytoplasmic Ca^2+ = experiment: Cytoplasmic calcium measurement; type: cell-based, rat; conditions: 10 μM, 2 min, added alone
How it was run: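 FRT cells were loaded with Fluo-4 NW 48 h after plating. They were pretreated 2 min with 10 μM test compound or vehicle, then given 100 μM ATP as calcium agonist. Cytoplasmic Ca2+ was read as Fluo-4 fluorescence (ex/em 494/516 nm) in a plate reader with syringe pumps.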

[5] = Stability in simulated gastric fluid; type: physicochemical; conditions: 10 μM, pH 2, 37°C, 3 hour
How it was run: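 Test compound (10 μM) was incubated 0 or 3 h at 37°C in simulated gastric fluid (NaCl, 0.7% HCl, pH 2). Remaining compound was measured by LC/MS chromatography. n=3.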

[6] = In vitro metabolic stability in human liver microsomes; type: in vitro ADME; conditions: 1 mM NADPH, 37°C
How it was run: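 Test compound was incubated at 37°C for specified times with human liver microsomes (1 mg protein/mL) in 100 mM potassium phosphate with 1 mM NADPH. Samples were chilled on ice and extracted with ice-cold ethyl acetate. Supernatant was dried, redissolved in acetonitrile:water 3:1 and quantified by LC/MS: 5–95% acetonitrile gradient over 16 min, 0.2 mL/min, ESI(+), m/z 100–1500.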

[7] = tested on: scopolamine-induced constipation; experiment: Scopolamine-induced mouse model of acute constipation; type: in vivo, mice
How it was run: (§1)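 Female CD1 mice, 8–10 weeks, were made constipated with loperamide 0.3 mg/kg ip or scopolamine 0.5 mg/kg ip. Test compound 10 mg/kg (saline with 5% DMSO and 10% Kolliphor HS 15) or vehicle was given ip or orally, 1 h before or 1 h after the inducer. Mice sat in metabolic cages with food and water. Stool was collected 3 h for weight, pellet number and water content (dried 80°C, 24 h). n=4 mice/group.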

[8] = tested on: loperamide-induced constipation; experiment: Loperamide-induced mouse model of constipation; type: in vivo, mice
How it was run: as §1

C3H/HeJ mice = experiment: Genetic mouse model of chronic constipation; type: in vivo
C3H/HeOuJ mice = experiment: Wild-type control mice; type: in vivo; conditions: 10 mg/kg
How it was run: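 Female C3H/HeJ (Tlr4 mutant, chronically constipated) and background C3H/HeOuJ mice, 8–11 weeks, were studied as paired animals. They received test compound 10 mg/kg orally in saline with 5% DMSO and 10% Kolliphor HS 15, or vehicle, at zero time, then went into metabolic cages. Stool was collected 4 h for weight, pellet count and water content ([wet − dry]/wet after drying 80°C, 24 h). n=10 mice/group.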

[9] = tested on: enteroids generated from normal human duodenum and jejunum; experiment: Swelling measurements in human enteroids; type: cell-based
How it was run: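 Enteroids came from adult duodenal/jejunal endoscopic biopsies, grown on coverglass dishes. Medium was replaced with Advanced DMEM/F12 and cytoplasm labelled with calcein green-AM, 1 h at 37°C. Forskolin was added, […], and/or test compound at 5 μM; test compound went in 10 min before forskolin when combined. Confocal images were taken every 10 min at 37°C, 5% CO2. Result was percent increase in enteroid area over initial area, e.g. at 40 min.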

cellular cAMP [10] = conditions: cited from earlier work
[11] = tested on: loperamide-induced constipation; conditions: cited from earlier work
[12] = cited from earlier work
[13] = mice, rapid hepatic metabolism; cited from earlier work
CFTR-deficient mice = conditions: cited from earlier work

T1 sequence (P13569 whole entry): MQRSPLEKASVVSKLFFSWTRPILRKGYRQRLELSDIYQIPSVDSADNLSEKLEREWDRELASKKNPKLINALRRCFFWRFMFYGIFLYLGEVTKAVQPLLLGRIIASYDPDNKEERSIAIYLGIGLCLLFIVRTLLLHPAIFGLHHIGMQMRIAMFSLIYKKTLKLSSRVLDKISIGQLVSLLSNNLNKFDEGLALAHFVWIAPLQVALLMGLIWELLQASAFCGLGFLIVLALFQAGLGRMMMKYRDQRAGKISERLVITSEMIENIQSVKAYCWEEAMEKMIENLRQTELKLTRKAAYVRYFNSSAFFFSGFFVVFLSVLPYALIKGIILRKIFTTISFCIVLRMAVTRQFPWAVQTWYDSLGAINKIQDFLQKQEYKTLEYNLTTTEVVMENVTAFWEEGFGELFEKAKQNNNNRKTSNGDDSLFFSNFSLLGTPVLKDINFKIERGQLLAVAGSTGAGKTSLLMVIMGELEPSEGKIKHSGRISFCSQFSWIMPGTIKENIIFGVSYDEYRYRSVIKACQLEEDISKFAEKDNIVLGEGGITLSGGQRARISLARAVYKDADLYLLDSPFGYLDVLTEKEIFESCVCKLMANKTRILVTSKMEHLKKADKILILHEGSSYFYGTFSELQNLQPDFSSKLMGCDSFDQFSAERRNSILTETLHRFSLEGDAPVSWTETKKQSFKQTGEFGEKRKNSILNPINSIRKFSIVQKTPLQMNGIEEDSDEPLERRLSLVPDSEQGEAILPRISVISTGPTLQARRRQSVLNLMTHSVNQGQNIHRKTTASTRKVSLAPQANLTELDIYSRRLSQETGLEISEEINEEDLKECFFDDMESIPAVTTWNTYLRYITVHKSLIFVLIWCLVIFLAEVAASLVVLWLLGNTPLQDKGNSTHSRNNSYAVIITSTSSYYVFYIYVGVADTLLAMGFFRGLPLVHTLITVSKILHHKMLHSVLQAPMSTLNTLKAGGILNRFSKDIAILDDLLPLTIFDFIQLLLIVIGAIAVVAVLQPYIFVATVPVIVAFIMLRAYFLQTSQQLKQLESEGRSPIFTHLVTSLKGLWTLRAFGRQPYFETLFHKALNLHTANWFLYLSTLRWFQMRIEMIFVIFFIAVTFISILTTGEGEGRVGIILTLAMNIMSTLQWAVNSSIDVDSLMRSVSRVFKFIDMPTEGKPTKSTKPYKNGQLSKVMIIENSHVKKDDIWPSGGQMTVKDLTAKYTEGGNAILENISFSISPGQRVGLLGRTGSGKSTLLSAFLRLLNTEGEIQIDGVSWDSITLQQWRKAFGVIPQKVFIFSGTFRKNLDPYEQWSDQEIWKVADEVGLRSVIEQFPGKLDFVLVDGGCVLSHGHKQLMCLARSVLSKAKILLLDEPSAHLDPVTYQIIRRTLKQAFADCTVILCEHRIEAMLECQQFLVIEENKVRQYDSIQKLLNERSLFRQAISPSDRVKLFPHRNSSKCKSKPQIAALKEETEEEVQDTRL

Compound: Nc1ccc([N+](=O)[O-])cc1-c1nc2ccccc2n(Cc2ccccc2)c1=O [CFTRact-J027]
- EC50 (human wild-type CFTR [1]): ~200 nM
- Increase of CFTR activity (whole-cell current) (human wild-type CFTR [2]; 1 μM extracellular, after 150 nM forskolin (~25% maximal stimulation)): more than 4 fold
- CFTR activity in inside-out patch (human wild-type CFTR [3]): strongly increased CFTR activity
- Cellular cAMP (cellular cAMP [4]): did not elevate cellular cAMP
- Cellular cGMP (cellular cGMP): did not elevate cellular cGMP
- Cytoplasmic Ca^2+ (cytoplasmic Ca^2+): nor did it elevate cytoplasmic Ca^2+
- Stability in simulated gastric fluid [5]: no compound degradation
- Elimination half-life in human hepatic microsomes ([6]; 1 mg protein/mL, CFTRact-J027 as printed): ~ 35 min and 35 min
- Compound remaining at 60 minutes ([6]; human hepatic microsomes): 34%
- Efficacy on stool parameters, given after development of constipation ([7]; 10 mg/kg ip, 1 hour after scopolamine): effective
- Efficacy on stool parameters, given orally after development of constipation ([7]; 10 mg/kg po, 1 hour after scopolamine): not effective
- Stool parameters (3-hour stool weight, pellet number, water content) ([7]; 10 mg/kg po, 1 hour before scopolamine 0.5 mg/kg ip): normalization of stool parameters
- Duration of effect ([7]; in mice): 3 to 4 h
- Efficacy on stool parameters, given after development of constipation ([8]; 10 mg/kg ip, 1 hour after loperamide 0.3 mg/kg ip): effective
- Efficacy on stool parameters, given orally after development of constipation ([8]; 10 mg/kg po, 1 hour after loperamide): not effective
- Whole-gut transit time (C3H/HeJ mice; 10 mg/kg ip): normalized
- 4-hour stool weight, pellet number, and water content (C3H/HeJ mice; 10 mg/kg oral): to the level of wild-type controls
- Stool parameters or whole-gut transit time in wild-type control mice (C3H/HeOuJ mice): did not affect
- Enteroid size, compound alone ([9]; 5 μM, 40 minutes, human jejunal enteroids, no forskolin): Little or no change
- Enteroid swelling response to low forskolin after pretreatment ([9]; 0.1 or 0.2 μM forskolin, pretreatment 10 minutes with CFTRact-J027, duodenum and jejunum): increased
- Swelling response relative to maximal (5 μM) forskolin ([9]; human enteroids): approximately 50%
- Cellular cAMP concentration (prior data) (cellular cAMP [10]): does not elevate cellular cAMP concentration
- Stool output, stool water content, and intestinal transit ([11]; acute constipation produced by loperamide): normalized
- ED50 orally administered, loperamide model ([11]; oral, mice): 0.5 mg/kg
- Blood counts, serum chemistries, and lung water content ([12]; chronic oral high-dose, mice): no effect
- Toxicity [12]: showed no toxicity
- Systemic exposure following oral administration [13]: minimal systemic exposure
- Effect in CFTR-deficient mice (CFTR-deficient mice): no effect

Compound: C=C[C@@]1(C)CC(=O)[C@]2(O)[C@@]3(C)[C@@H](O)CCC(C)(C)[C@@H]3[C@H](O)[C@H](OC(C)=O)[C@@]2(C)O1 [forskolin, reference compound]
- Enteroid area, forskolin alone ([9]; 0.3 μM forskolin, 40 minutes, human jejunal enteroids): small increase in area

Compound: CFTRinh-172 [reference compound]
- Block of currents activated by forskolin and CFTRact-J027 (human wild-type CFTR [2]; 10 μM): blocked
